From PubChem BioAssay
Only some compounds are listed: those with a hit (about 2.3% of all), similar ones and a draw of the others.
NadD inh – blocks S. aureus nicotinate mononucleotide adenylyltransferase; purified NadD enzyme, colorimetric absorbance read-out; inhibition, % at 20 µM; 360,000 compounds, 0.78% hits; AID 602399; in the data active = inhibition above about 26%
LMPTP block – LMPTP (human) inhibition; AID 651560; P24666; inhibition, % at 20 µM; recombinant LMPTP-A, OMFP fluorogenic substrate, fluorescence intensity; 360,000 compounds, 0.22% hits;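 active = compounds that cut the enzyme signal by at least half of the control window in the single-dose screen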;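 also: plate controls were DMSO wells with enzyme plus substrate for no effect and substrate without enzyme for full effect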
Target sequence (P24666 whole entry, looked up): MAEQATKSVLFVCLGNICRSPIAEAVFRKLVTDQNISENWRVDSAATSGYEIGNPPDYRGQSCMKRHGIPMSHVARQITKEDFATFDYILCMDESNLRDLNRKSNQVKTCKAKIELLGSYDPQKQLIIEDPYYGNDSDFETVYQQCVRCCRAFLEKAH
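test system = LMPTP-A | amount = 0.625 nM LMPTP-A final | reagent = fluorogenic phosphatase substrate OMFP at 400 µM final | incubation = 50 min at room temperature | benchmarks = no-enzyme low control, uninhibited high control | medium = Bis-Tris pH 6.0, DTT, detergent | signal = fluorescence intensity of OMFP turnover product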
STEP block – blocks human striatal-enriched tyrosine phosphatase. recombinant STEP, OMFP fluorogenic substrate, fluorescence. inhibition, % at 20 µM. 360,000 compounds, 0.25% hits;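 active = inhibition at 20 µM, scaled per plate between control wells, above about 37%, limit read from the data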;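 also: 0% = DMSO with enzyme and substrate and 100% = substrate only without enzyme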
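Measure: Control-normalized % inhibition with plate pattern correction | Test system: STEP phosphatase, cell-free reaction | Medium: pH 6.0 Bis-Tris with DTT and Tween 20 | Technique: Fluorescence, 480/540 nm | Times: Reaction 20 min, ambient temperature | Doses: Single compound dose of 20 µM, 1% DMSO final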
DNMT1 block – blocks human DNA methyltransferase DNMT1 | DNMT1 molecular beacon, Hinp1I cleavage, fluorescence | inhibition (reported as % activation of signal), % at 10 µM | 360,000 compounds, 0.83% hits; in the data active = inhibition above about 50%
SUMO1-SIM PPI – modulators of human SUMO1-mediated protein-protein interactions; P63165; SUMO1 binding to a labelled peptide, TR-FRET, 1 h; inhibition, % at 20 µM; 360,000 compounds, 0.33% hits; AID 602429; in the data active = inhibition above about 37%
Target sequence (P63165 whole entry, looked up): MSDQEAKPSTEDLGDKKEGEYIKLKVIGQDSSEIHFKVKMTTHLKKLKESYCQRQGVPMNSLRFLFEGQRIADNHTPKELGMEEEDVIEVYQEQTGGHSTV
Scp-1 inhibitor – inhibitors of human Scp-1 phosphatase. Q9GZU7. Recombinant Scp1, phosphopeptide, malachite green phosphate absorbance. inhibition, % at 20 µM. 340,000 compounds, 0.88% hits;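 active = inhibition above about 50% at 20 µM, limit read from the data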;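 also: plate controls were DMSO wells with enzyme for no effect and wells lacking enzyme for full effect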
Target sequence (Q9GZU7 76-261 limits assumed): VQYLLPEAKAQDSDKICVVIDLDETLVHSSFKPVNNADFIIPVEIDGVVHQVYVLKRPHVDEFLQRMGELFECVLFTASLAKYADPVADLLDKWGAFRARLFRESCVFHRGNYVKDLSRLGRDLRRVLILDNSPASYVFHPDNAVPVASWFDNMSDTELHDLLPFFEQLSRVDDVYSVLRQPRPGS
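Material – SCP-1 phosphatase catalytic domain, residues 76-261 · Buffer or medium – Acidic Tris acetate buffer with magnesium and detergent · Also added – Phospho 17-mer peptide substrate · Compound – single 20 µM dose, 1% DMSO · Times – 45 min room-temperature reaction, 5 min colour, 30 min stabiliser · Technique – Phosphate-binding colour reagent, absorbance read at 630 nm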
Scp-1 conf – Scp-1 (human) inhibition, single-dose confirmed | inhibition, % at 20 µM | 2,500 compounds, 61% hits | recombinant SCP-1 catalytic domain, phosphate release, malachite green absorbance | shares compounds with Scp-1 inhibitor | AID 540281;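 also: plate controls were DMSO with enzyme for no effect and buffer wells lacking enzyme for full effect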
Scp-1 MG ctr – counter-screen for Scp-1 inhibitors: colorimetric interference. shares compounds with Scp-1 inhibitor. Colorimetric interference counterscreen, malachite green absorbance 630 nm. apparent inhibition (interference), % at 20 µM. 2,500 tested, under 10 active;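 also: compounds added after enzyme reaction finished so only phosphate colour detection is probed; plate controls were DMSO wells with completed Scp-1 reaction for no effect and substrate wells lacking enzyme for full effect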
Scp-1 Tm shift – Scp-1 (human) binding by thermal shift | AID 540329 | shares compounds with Scp-1 inhibitor | 1,500 compounds, 25% hits | thermal shift relative to vanadate control, % at 40 µM | Recombinant SCP1, Sypro Orange thermal shift Tm;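 active = substances whose mean melting-temperature shift, as a percentage of the reference inhibitor's shift, reaches about 5.3%, limit read from the data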;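 also: 0% = Tm of DMSO wells and 100% = Tm with sodium orthovanadate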
The depositor's hits bear a star; . = not tested or not shown; ! = repeats disagree.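 The calls were made as follows, unless noted: active = inhibition of at least 30% at 20 µM; inactive = the rest.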

SMILES	NadD inh	LMPTP block	STEP block	DNMT1 block	SUMO1-SIM PPI	Scp-1 inhibitor	Scp-1 conf	Scp-1 MG ctr	Scp-1 Tm shift
N=C1/C(=C\c2ccc(OC(=O)c3ccc(F)cc3)cc2)C(=O)N=C2SC(N3CCOCC3)=NN12	19	1	2	8	-3	66*	56*	-2	1
CCc1ccc(OCc2cccc(C(=O)N/N=C\c3cnn(C)c3C)c2)cc1	-6	14	4	15	7	66*	78*	-4	-6
CCOC(=O)NN1C(=O)c2ccccc2NC1(C)C	2	0	-1	0	2	72*	-4	-7	.
CCOc1ccc(N=Nc2c(=O)[nH]n3c(=O)cc(C)[nH]c23)cc1	10	9	12	-3	-35	15	.	.	.
CCN(c1ccccc1)S(=O)(=O)c1ccc2[nH]cc(C(=O)N3CCOCC3)c(=O)c2c1	2	0	13	14	-2	52*	40*	-4	-5
Cc1cc(C)cc(OCc2ccc(C(=O)O)o2)c1	-2	0	0	6	0	-13	.	.	.
Cc1ccc2nc(N3C(=O)C(O)=C(C(=O)c4ccc(C)o4)C3c3ccco3)sc2c1 (centres undefined)	26	10	5	36	-5	4	.	.	.
Cc1ccc(C(=O)NNS(=O)(=O)c2ccc(F)cc2)cc1	-2	-1	2	-6	4	43	.	.	.
O=C(NCc1ccccc1)C1C(c2ccccc2)=Nc2ccccc2N1C(=O)c1cccnc1 (centres undefined)	.	-1	.	.	-7	.	.	.	.
O=C(O)CSc1c2c(nc3cc(C(=O)Nc4ccc(F)c(Cl)c4)ccc13)CCCC2	14	2	0	-4	-10	52*	83*	-16	-2
O=C(O)c1ccc(COc2ccc3c4c(c(=O)oc3c2)CCC4)o1	-5	-2	12	44	1	50*	45*	-6	-4
NC(=S)N=Nc1c(O)n(Cc2ccccc2)c2ccccc12	11	1	-2	-1	0	-14	.	.	.
CCOC(=O)CC1(C)Oc2ccccc2N1S(=O)(=O)c1ccc(C)cc1 (centres undefined)	.	1	.	.	-3	.	.	.	.
Cc1ccc(S(=O)(=O)Nc2ccc(Cl)cc2O)cc1	.	-1	.	.	2	.	.	.	.
CCCCC1=CC2=C(c3ccco3)C(=O)C(C)(OC(=O)c3ccc(OC)cc3)C(=O)C2=CN1Cc1ccc2c(c1)OCO2 (centres undefined)	28	23	1	26	-7	63*	5	0	.
Cc1oc2cc(O)ccc2c(=O)c1-c1cnn(-c2ccccc2)c1	0	1	-4	-5	6	-16	.	.	.
Cc1ccc(NC(=O)COC(=O)C2CCC(=O)N2)c(S(=O)(=O)N2CCOCC2)c1 (centres undefined)	2	-1	-1	9	-1	3	-1	-5	.
O=C(NCc1ccccc1)N1CCNCC1	4	-4	-2	-1	-3	-2	.	.	.
Cc1cc(C)nc(SCC(=O)NNS(=O)(=O)c2ccc(C#N)cc2)n1	2	-1	1	16	15	54*	62*	3	-4
CC(=O)Nc1ccc(-c2ccnc3c2CC(C)(C(=O)NCc2ccc(N4CCN(C)CC4)cc2)O3)cc1 (centres undefined)	-4	1	-1	0	5	.	.	.	.
Cc1ccc2c(cnn2C(=O)CCC(=O)NCc2cccc(Cl)c2)c1	-1	-1	11	-1	-3	-9	.	.	.
Cc1cnc(NC(=O)c2ccc(-c3ccc([N+](=O)[O-])cc3)o2)s1	9	5	2	-8	-19	-5	.	.	.
Cn1c(N)c(N2CCN(c3ccccc3)CC2)c(=O)[nH]c1=O	-1	0	1	13	1	-2	.	.	.
O=C(CCCCCNC(=O)c1ccccc1)N/N=C/c1ccco1	-1	0	0	19	-4	52*	32*	-11	-11
O=C(Nc1ccnc(=O)[nH]1)c1sc2ccccc2c1Cl	-5	9	6	1	-16	98*	67*	-15	-13
SMILES	NadD inh	LMPTP block	STEP block	DNMT1 block	SUMO1-SIM PPI	Scp-1 inhibitor	Scp-1 conf	Scp-1 MG ctr	Scp-1 Tm shift
C=CCOc1c(Br)cc(/C=C2\SC(=Nc3ccccc3)NC2=O)cc1OC	21	-2	2	28	0	-6	.	.	.
NC(=O)c1cc(S(=O)(=O)NCc2ccc(F)cc2)cs1	-1	0	-2	-1	2	-5	.	.	.
CC(C)OCCOc1ccc2oc(-c3ccco3)cc(=O)c2c1	0	15	36	28	-12	61*	60*	-18	-17
c1ccc2[nH]c(-c3ccnc4ccccc34)nc2c1	3	-1	2	-2	-15	100*!	79*	-20	-13
CCOC(=O)c1cnc2nc(NCc3ccc(OC)c(OC)c3)[nH]n2c1=O	-5	11	23	2	9	54*	31*	-8	1
COc1ccc(NC(=O)c2ccc(N3C(=O)C4CC=C(Cl)CC4C3=O)cc2)cc1 (centres undefined)	-2	3	-3	-16	-2	5	.	.	.
O=C(O)c1ccccc1C(=O)Nc1n[nH]c(=S)s1	-2	-1	1	2	4	99*	42*	-3	-4
Cc1ccc2c(c1)NC(=O)C(CC(=O)Nc1ccc(CN3CCC(C)CC3)cc1)O2 (centres undefined)	-2	1	-4	-2	-2	52*	-13	-7	.
O=C(CCNC(=O)c1ccc([N+](=O)[O-])cc1)NNC(=O)c1ccncc1	-3	-2	-1	1	-28	50*	6	-4	.
N#Cc1cccc(NC(=O)CSc2sc3c(O)cc(=O)[nH]c3c2C#N)c1	18	70*	13	46	24	50*	22	-4	.
CC(=O)c1cccc(NC(=O)Cn2nc(-c3ccc(Cl)cc3)ccc2=O)c1	-11	0	-2	0	-1	51*	-16	-18	.
CCN(CC)C(=O)CSC1=N/C(=C/c2ccco2)C(=O)N1c1ccc(OC)c(Cl)c1	20	2	1	-7	-11	3	.	.	.
Fc1ccc(-c2nnc(-c3ccc4ccccc4c3)o2)cc1	-11	1	8	7	-19	3	.	.	.
